Experimental data published in publication PMC10864842 (Saudi Pharmaceutical Journal : SPJ, 2024).
“And” between values parts separate entries of the source, which are not always exact repeats. Identical values can stand only once. Like-named read-outs stand apart in the source and are kept apart here.

Experiments:
[1] = target: T1, KSP ATPase (Homo sapiens, UniProt P52732); test: Microtubule-activated KSP ATPase end-point assay; format: biochemical; conditions: read-out: KSP ATPase inhibition [%]
T1 sequence (P52732 1-1056): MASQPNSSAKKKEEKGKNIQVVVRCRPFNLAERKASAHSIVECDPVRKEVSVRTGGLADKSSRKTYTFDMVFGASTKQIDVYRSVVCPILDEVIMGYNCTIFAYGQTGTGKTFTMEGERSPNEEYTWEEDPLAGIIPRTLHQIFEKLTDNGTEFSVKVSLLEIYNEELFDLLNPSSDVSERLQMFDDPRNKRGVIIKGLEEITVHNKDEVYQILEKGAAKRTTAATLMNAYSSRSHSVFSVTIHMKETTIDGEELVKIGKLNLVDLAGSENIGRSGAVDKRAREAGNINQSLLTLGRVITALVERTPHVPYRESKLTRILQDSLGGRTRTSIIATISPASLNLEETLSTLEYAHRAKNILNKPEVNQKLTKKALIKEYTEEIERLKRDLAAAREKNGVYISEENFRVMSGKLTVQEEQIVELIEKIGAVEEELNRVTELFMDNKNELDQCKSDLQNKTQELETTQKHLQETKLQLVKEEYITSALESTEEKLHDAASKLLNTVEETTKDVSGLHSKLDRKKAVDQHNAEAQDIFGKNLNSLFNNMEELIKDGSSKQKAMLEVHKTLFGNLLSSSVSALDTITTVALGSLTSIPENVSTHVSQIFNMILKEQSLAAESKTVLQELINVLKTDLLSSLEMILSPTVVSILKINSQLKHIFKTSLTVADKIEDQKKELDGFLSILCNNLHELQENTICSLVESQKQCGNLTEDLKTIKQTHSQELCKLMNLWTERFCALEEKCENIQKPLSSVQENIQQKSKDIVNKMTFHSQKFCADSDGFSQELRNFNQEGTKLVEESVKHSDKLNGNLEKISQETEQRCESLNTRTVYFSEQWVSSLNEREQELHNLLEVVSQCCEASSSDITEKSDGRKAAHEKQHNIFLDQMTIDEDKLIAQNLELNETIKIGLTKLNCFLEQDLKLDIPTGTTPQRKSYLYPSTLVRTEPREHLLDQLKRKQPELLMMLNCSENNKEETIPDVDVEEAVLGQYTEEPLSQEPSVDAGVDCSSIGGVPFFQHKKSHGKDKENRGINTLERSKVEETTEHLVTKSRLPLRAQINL

[2] = target: T1, KSP ATPase; test: Microtubule-activated KSP ATPase kinetic assay; format: biochemical
[3] = target: PI3Kδ (Homo sapiens, UniProt O00329); test: PI3Kδ inhibition assay; format: biochemical
[4] = test system: MDA-MB-231 breast cancer cells; test: MTT assay on MDA-MB-231 cells; format: cell-based; conditions: Homo sapiens
How it was run: (§1)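 Cells kept in DMEM with 10% (v/v) FBS and 1% (v/v) streptomycin/penicillin at 37 °C and 5% CO2. About 10^4 cells/ml were seeded and grown for 24 h. Test compounds in DMSO were added at 6.25, 12.5, 25, 50 and 100 µg/ml for 24 and 48 h. Medium was replaced with 5 mg/mL MTT for 3–4 h. Formazan was dissolved in acidified isopropanol and read at 630 nm. Viability is expressed as % of untreated cells.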

[5] = MTT assay on oral epithelial normal cells; format: cell-based
How it was run: as §1

[6] = test system: MDA-MB-231 cells; test: Morphological study by inverted microscope; format: cell-based; conditions: 48 h
How it was run: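 MDA-MB-231 cells were grown in DMEM with 10% FBS and 1% streptomycin/penicillin at 37 °C, 5% CO2. They were treated with varying concentrations of test compound for 48 h and examined by inverted light microscopy. Phenotypic changes were scored as cell shrinkage, apoptotic body formation and membrane blebbing.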

[7] = test system: MDA-MB-231 cells; test: Annexin V-FITC/PI flow cytometry; format: cell-based; conditions: MDA-MB-231, Annexin V-FITC & PI, post-treatment
How it was run: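 MDA-MB-231 cells were kept in DMEM with 10% FBS and 1% streptomycin/penicillin at 37 °C under 5% CO2. Cells were treated with the test compound for 48 h, with doxorubicin as the standard and untreated cells for comparison. Cells were then harvested, rinsed, suspended in PBS, stained with Annexin V-FITC/PI and held 20 min in the dark before flow cytometry. Early apoptosis was Annexin V+/PI−; late apoptosis was Annexin V+/PI+.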

[8] = test system: MDA-MB-231 cells; test: DNA fragmentation by gel electrophoresis; format: cell-based; conditions: post-treatment
How it was run: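 MDA-MB-231 cells kept in DMEM with 10% FBS and 1% streptomycin/penicillin at 37 °C, 5% CO2. Genomic DNA was extracted with a commercial kit from cells before and after test compound treatment, and its quality was checked by nanodrop. DNA plus 1X loading dye was run on agarose gel, viewed under a UV transilluminator and imaged on a gel documentation system. Doxorubicin served as reference.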

[9] = test system: MDA-MB-231 cells; test: qRT-PCR relative gene expression of P53, BAX and BCL-2; format: cell-based; conditions: MDA-MB-231, 48 h
How it was run: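 RNA was extracted from cells after 48 h of treatment with test compound, and its purity was checked by nanodrop. P53, BAX and BCL-2 expression was normalised to β-actin as the housekeeping gene. Treated and untreated cells were compared by ANOVA.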

PI3Kδ, sequence (O00329 whole entry): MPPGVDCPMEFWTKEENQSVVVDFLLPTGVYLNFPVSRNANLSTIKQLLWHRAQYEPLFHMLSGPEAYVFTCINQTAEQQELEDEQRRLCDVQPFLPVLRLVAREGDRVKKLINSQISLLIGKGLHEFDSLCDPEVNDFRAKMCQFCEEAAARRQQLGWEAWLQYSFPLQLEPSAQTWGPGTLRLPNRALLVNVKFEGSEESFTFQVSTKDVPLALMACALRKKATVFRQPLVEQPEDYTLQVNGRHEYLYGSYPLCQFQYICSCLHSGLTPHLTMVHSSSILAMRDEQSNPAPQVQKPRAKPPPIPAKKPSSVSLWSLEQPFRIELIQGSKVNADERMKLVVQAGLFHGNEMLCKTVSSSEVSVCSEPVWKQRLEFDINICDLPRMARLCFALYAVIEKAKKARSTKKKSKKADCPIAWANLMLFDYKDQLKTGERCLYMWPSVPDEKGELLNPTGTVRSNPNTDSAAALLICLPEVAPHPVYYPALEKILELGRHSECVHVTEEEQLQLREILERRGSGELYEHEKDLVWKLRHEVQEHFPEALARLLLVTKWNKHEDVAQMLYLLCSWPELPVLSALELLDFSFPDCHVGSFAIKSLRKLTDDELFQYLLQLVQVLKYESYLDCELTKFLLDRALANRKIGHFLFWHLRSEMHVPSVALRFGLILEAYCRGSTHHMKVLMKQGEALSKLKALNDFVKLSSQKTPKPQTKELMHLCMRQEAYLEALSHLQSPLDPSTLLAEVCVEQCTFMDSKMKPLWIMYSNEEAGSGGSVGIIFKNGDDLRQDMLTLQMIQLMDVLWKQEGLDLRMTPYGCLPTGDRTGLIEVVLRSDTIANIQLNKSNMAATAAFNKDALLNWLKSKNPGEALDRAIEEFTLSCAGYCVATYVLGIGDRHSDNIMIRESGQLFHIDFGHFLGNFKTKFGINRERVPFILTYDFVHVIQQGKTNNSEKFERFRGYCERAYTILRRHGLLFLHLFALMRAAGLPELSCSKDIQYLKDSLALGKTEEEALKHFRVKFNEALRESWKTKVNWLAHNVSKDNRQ
PI3Kδ, sequence (P27986 whole entry partner): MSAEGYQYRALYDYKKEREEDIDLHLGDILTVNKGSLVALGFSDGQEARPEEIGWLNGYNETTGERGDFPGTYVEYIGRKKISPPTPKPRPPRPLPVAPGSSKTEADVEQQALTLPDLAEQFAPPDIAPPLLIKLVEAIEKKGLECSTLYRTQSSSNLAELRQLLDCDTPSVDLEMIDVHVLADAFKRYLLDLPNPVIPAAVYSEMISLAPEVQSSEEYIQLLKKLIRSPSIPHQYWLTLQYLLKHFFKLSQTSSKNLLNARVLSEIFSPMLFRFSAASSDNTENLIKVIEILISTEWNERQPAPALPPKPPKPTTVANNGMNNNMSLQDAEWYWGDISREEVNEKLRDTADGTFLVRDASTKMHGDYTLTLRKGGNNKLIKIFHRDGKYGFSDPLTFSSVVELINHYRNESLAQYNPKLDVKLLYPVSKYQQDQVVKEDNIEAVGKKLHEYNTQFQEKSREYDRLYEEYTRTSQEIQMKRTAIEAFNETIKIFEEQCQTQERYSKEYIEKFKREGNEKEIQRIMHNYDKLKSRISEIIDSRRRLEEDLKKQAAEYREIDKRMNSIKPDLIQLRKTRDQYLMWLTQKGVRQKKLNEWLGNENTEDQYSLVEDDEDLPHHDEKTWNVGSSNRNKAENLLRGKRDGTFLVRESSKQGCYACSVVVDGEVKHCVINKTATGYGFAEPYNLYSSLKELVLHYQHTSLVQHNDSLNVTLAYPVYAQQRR

O=c1c2cc(Cl)ccc2nc(SCc2ccc(F)cc2)n1-c1ccc(F)cc1 [Compound 3e, 6-Chloro-2-((4-fluorobenzyl)thio)-3-(4-fluorophenyl)quinazolin-4(3H)-one]
inhibition at 2 µM [1]: 93.3 ± 2.1% | IC50 [2]: 0.0684 µM | IC50 [3]: 0.0454 ± 0.00205 µM | IC50 ([4]; MDA-MB-231, 24 h, read-out: IC50 after 24 h (µM)): 21.5 µM | IC50 ([4]; MDA-MB-231, 24 h, read-out: IC50 after 24 h in µg/mL): 8.94 ± 0.08 µg/mL | IC50 ([4]; MDA-MB-231, 48 h, read-out: IC50 after 48 h (µM)): 9.97 µM | IC50 ([4]; MDA-MB-231, 48 h, read-out: IC50 after 48 h in µg/mL): 4.14 ± 0.11 µg/mL | IC50 at 48 h [5]: 92.1 µg/mL and 222 µM | Morphological changes of treated cells [6]: cell shrinkage, apoptotic bodies formation, and membrane blebbing | Number of cells in the early and late apoptosis versus untreated cells [7]: significant increase | DNA fragmentation [8]: internucleosomal fragmentation was noticed | Relative gene expression of BAX [9]: significant overexpression | Relative gene expression of BCL-2 [9]: downregulation | Relative gene expression of P53 [9]: significant overexpression
